Test results taken from ChEMBL document CHEMBL1152867, “Targeting QseC signaling and virulence for antibiotic development” (Science, 2008).
Activity calls are given as the source filed them. No cut-off for these calls is given here.

Key:
[1] = Terminal half life in CD1 mouse at 20 mg/kg, iv administered as bolus dose; format: ADME, organism-based; set-up: dose 20 mg/kg, route intravenous; conditions: in vivo, read-out: beta t1/2
How it was run: (§1)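 Groups of three were bled terminally by cardiac puncture at set times. Plasma was acetonitrile-precipitated with internal standard and quantified by electrospray LC/MS/MS against a plasma standard curve (10-1000 ng/ml). Noncompartmental analysis was used.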

Mus musculus [2] = assay: Toxicity in CD1 mouse assessed as change in liver weight at 20 mg/kg, po administered daily once for 5 days measured 3 days after final dose; format: organism-based; set-up: dose 20 mg/kg, route oral; conditions: in vivo, 72 h
How it was run: (§2)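 Female CD-1 mice (~22 g), three per group, given 20 mg/kg by oral gavage once daily for 5 days. Vehicle-only mice served as controls. Animals were weighed and observed daily. Three days after the last dose they were weighed and sacrificed. Blood was taken for chemistry and complete blood counts, and organs were weighed.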

Mus musculus [3] = assay: Toxicity in CD1 mouse assessed as urea nitrogen levels at 20 mg/kg, po administered daily once for 5 days measured 3 days after final dose; format: organism-based; set-up: dose 20 mg/kg, route oral; conditions: in vivo, 72 h; how it was run: as §2
[4] = target: Beta-2 adrenergic receptor (Homo sapiens) (UniProt P07550); assay: Effect on terbulaline-induced human beta-2-adrenergic receptor activation expressed in HEK293 cells assessed as cAMP release at 5 uM; format: functional, cell-based
How it was run: (§3)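 HEK293 cells carried an EPAC-based cAMP BRET reporter. The agonist for β1 (exogenous) was 1 nM dobutamine, for β2 (endogenous) 100 nM terbutaline, and for β3 (exogenous) 10 nM BRL37344. Each agonist was given alone or with 5 μM compound. Live-cell cAMP was read as triplicate means, representative of 3 experiments.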

Salmonella typhimurium [5] = assay: Bacteriostatic activity against Salmonella Typhimurium SL1344 at 1 uM; format: functional, organism-based; conditions: Salmonella enterica subsp. enterica serovar Typhimurium str. SL1344
Mus musculus [6] = assay: Toxicity in CD1 mouse assessed as eosinophil counts at 20 mg/kg, po administered daily once for 5 days measured 3 days after final dose; format: organism-based; set-up: dose 20 mg/kg, route oral; conditions: in vivo, 72 h; how it was run: as §2
[7] = Clearance in CD1 mouse at 20 mg/kg, iv administered as bolus dose; format: ADME, organism-based; set-up: dose 20 mg/kg, route intravenous; conditions: in vivo; how it was run: as §1
[8] = tested on: Francisella tularensis subsp. tularensis SCHU S4; assay: Inhibition of virulence gene mip expression in Francisella tularensis SCHU S4 at 5 pM by quantitative real-time PCR; format: functional, organism-based
Mus musculus [9] = assay: Toxicity in CD1 mouse assessed as basophil counts at 20 mg/kg, po administered daily once for 5 days measured 3 days after final dose; format: organism-based; set-up: dose 20 mg/kg, route oral; conditions: in vivo, 72 h; how it was run: as §2
[10] = Clearance in CD1 mouse at 20 mg/kg, po; format: ADME, organism-based; set-up: dose 20 mg/kg, route oral; conditions: in vivo
How it was run: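 Terminal cardiac bleeds were taken in groups of three at set times. Plasma was acetonitrile-precipitated with internal standard and analysed by LC/MS/MS against a spiked-plasma standard curve. Parameters came from noncompartmental analysis.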

Escherichia coli [11] = assay: Antibacterial activity against Escherichia coli infected in New Zealand white rabbit assessed as inhibition of bacterial colonization in ileum at 20 mg/kg administered along with bacterial challenge; format: functional, organism-based; set-up: dose 20 mg/kg
Escherichia coli [12] = assay: Antibacterial activity against Escherichia coli infected in New Zealand white rabbit assessed as inhibition of bacterial colonization in cecum at 20 mg/kg administered 3 hrs post-bacterial challenge; format: functional, organism-based; set-up: dose 20 mg/kg; conditions: Caecum
Mus musculus [13] = assay: Toxicity in CD1 mouse assessed as mean corpuscular hemoglobin at 20 mg/kg, po administered daily once for 5 days measured 3 days after final dose; format: organism-based; set-up: dose 20 mg/kg, route oral; conditions: in vivo, 72 h; how it was run: as §2
[14] = tested on: Francisella tularensis subsp. tularensis SCHU S4; assay: Inhibition of virulence gene iglC expression in Francisella tularensis SCHU S4 at 5 pM by quantitative real-time PCR; format: functional, organism-based
Mus musculus [15] = assay: Toxicity in CD1 mouse assessed as change in brain weight at 20 mg/kg, po administered daily once for 5 days measured 3 days after final dose; format: organism-based; set-up: dose 20 mg/kg, route oral; conditions: in vivo; how it was run: as §2
Salmonella typhimurium [16] = assay: Inhibition of norepinephrine-induced virulence gene sifA expression in Salmonella Typhimurium at 5 pM; format: functional, organism-based; conditions: Salmonella enterica subsp. enterica serovar Typhimurium
Mus musculus [17] = assay: Toxicity in CD1 mouse assessed as RBC counts at 20 mg/kg, po administered daily once for 5 days measured 3 days after final dose; format: organism-based; set-up: dose 20 mg/kg, route oral; conditions: in vivo, 72 h
[18] = target: Beta-3 adrenergic receptor (Homo sapiens) (UniProt P13945); assay: Effect on BRL-37344-induced human beta-3-adrenergic receptor activation expressed in HEK293 cells assessed as cAMP release at 5 uM; format: functional, cell-based; how it was run: as §3
Escherichia coli [19] = assay: Inhibition of epinephrine-induced EspA protein secretion in Escherichia coli 8624 at 5 nM by Western blot; format: functional, organism-based
How it was run: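 Secreted proteins in cell-free supernatant were TCA-precipitated and immunoblotted with rabbit polyclonal anti-EspA and anti-EspB, with ECL detection.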

Escherichia coli [20] = assay: Inhibition of AI3-induced Qsec-dependent virulence gene eae expression in Escherichia coli at 5 pM by quantitative real-time PCR; format: functional, organism-based
[21] = AUC in CD1 mouse at 20 mg/kg, iv administered as bolus dose; format: ADME, organism-based; set-up: dose 20 mg/kg, route intravenous; conditions: plasma; how it was run: as §1
[22] = tested on: Francisella tularensis subsp. tularensis SCHU S4; assay: Antibacterial activity against Francisella tularensis SCHU S4 infected in mouse J774 cells assessed as reduction in bacterial CFU at 5 nM relative to control; format: functional
Mus musculus [23] = assay: Toxicity in CD1 mouse assessed as albumin levels at 20 mg/kg, po administered daily once for 5 days measured 3 days after final dose; format: organism-based; set-up: dose 20 mg/kg, route oral; conditions: in vivo, 72 h
Mus musculus [24] = assay: Toxicity in CD1 mouse assessed as alkaline phosphatase levels at 20 mg/kg, po administered daily once for 5 days measured 3 days after final dose; format: organism-based; set-up: dose 20 mg/kg, route oral; conditions: in vivo, 72 h
Escherichia coli [25] = assay: Inhibition of AI3-induced Qsec-dependent virulence gene ler expression in Escherichia coli at 5 pM by quantitative real-time PCR; format: functional, organism-based
Escherichia coli [26] = assay: Inhibition of [3H]norepinephrine binding to Escherichia coli Qsec at 5 pM by liposome-based scintillation counting assay
How it was run: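 Liposomes reconstituted with QseC were loaded with tritiated norepinephrine (5 μM) by freeze-thaw in liquid N2 and held 10 min at room temperature, so unbound signal could diffuse out. They were pelleted at 12,000g for 5 min and counted for tritium. Counts were normalized to liposomes loaded with 5 μM tyrosine. Compound was tested at 5 pM and 5 fM.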

[27] = tested on: Francisella tularensis subsp. tularensis SCHU S4; assay: Inhibition of virulence gene mglA expression in Francisella tularensis SCHU S4 at 5 pM by quantitative real-time PCR; format: functional, organism-based
Mus musculus [28] = assay: Toxicity in CD1 mouse assessed as change in lung weight at 20 mg/kg, po administered daily once for 5 days measured 3 days after final dose; format: organism-based; set-up: dose 20 mg/kg, route oral; conditions: in vivo, 72 h; how it was run: as §2
[29] = tested on: Francisella tularensis subsp. tularensis SCHU S4; assay: Inhibition of virulence gene qseC expression in Francisella tularensis SCHU S4 at 5 pM by quantitative real-time PCR; format: functional, organism-based
Mus musculus [30] = assay: Toxicity in CD1 mouse assessed as aspartate transaminase levels at 20 mg/kg, po administered daily once for 5 days measured 3 days after final dose; format: organism-based; set-up: dose 20 mg/kg, route oral; conditions: in vivo, 72 h
Mus musculus [31] = assay: Toxicity in CD1 mouse assessed as monocyte counts at 20 mg/kg, po administered daily once for 5 days measured 3 days after final dose; format: organism-based; set-up: dose 20 mg/kg, route oral; conditions: in vivo, 72 h; how it was run: as §2
Mus musculus [32] = assay: Toxicity in CD1 mouse assessed as change in kidney weight at 20 mg/kg, po administered daily once for 5 days measured 3 days after final dose; format: organism-based; set-up: dose 20 mg/kg, route oral; conditions: in vivo, 72 h; how it was run: as §2
Salmonella typhimurium [33] = assay: Antibacterial activity against Salmonella Typhimurium SL1344 infected in 129x1/SvJ mouse assessed as survival at 20 mg/kg, po administered 3 hrs pre and 3 hrs post-bacterial challenge measured after 24 hrs; format: functional
How it was run: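 Female 129x1/SvJ mice, 7–9 weeks old, were infected intraperitoneally with 10^8 cfu S. typhimurium SL1344. The test agent was given orally at 20 mg/kg in 5% DMSO/23% PEG400/70% Na bicarbonate pH 9/2% Tween 80, 3 h before and 3 h after infection. Controls were drug alone and infection alone. Groups of 10 mice were used and the experiment was repeated twice. Morbidity and death were recorded daily, and survivors were euthanized at day 12.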

Sequence of Beta-2 adrenergic receptor (Homo sapiens) (P07550 whole entry, looked up): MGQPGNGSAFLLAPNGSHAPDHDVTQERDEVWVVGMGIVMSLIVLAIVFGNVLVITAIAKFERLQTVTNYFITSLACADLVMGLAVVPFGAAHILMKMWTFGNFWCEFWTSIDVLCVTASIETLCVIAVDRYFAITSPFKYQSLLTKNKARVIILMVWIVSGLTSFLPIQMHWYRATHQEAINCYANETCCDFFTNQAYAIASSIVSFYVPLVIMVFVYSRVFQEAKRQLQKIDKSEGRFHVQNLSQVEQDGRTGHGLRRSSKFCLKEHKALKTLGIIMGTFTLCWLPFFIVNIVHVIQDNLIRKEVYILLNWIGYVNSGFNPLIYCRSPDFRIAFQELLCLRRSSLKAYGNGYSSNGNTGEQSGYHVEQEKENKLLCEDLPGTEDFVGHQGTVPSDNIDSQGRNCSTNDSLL
Sequence of Beta-3 adrenergic receptor (Homo sapiens) (P13945 whole entry, looked up): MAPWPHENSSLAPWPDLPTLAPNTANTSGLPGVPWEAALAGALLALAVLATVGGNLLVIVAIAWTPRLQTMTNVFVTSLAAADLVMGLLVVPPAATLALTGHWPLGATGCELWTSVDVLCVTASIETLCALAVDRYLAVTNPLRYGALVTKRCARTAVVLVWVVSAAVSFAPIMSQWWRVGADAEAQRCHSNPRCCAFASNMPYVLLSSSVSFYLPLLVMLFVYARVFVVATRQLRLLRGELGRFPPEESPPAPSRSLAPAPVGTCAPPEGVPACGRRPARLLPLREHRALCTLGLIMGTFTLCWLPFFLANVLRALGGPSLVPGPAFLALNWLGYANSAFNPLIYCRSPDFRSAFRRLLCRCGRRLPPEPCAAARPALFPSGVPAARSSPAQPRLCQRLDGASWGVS

**Q.** For O=S(=O)(Nc1ccccc1)c1ccc(NC(=S)Nc2ccccc2)cc1, which half-life [1] is on record?
**A.** Its half-life is 339 min.

**Q.** And the Activity (Mus musculus [2])?
**A.** Its Activity is “Non-toxic”.

**Q.** And the Activity (Mus musculus [3])?
**A.** Its Activity is 19 mg/dL.

**Q.** And the Activity [4]?
**A.** Its Activity is “inactive”.

**Q.** What about the Activity (Salmonella typhimurium [5]) of the same compound?
**A.** The Activity was “inactive”.

**Q.** And the Activity (Mus musculus [6])?
**A.** The Activity was 0.7%.

**Q.** And the clearance [7]?
**A.** Its clearance is 1.48 mL/min.

**Q.** What about the Activity [8] of the same compound?
**A.** The Activity was “Active”.

**Q.** And the Activity (Mus musculus [9])?
**A.** The Activity was 0%.

**Q.** And the CL/F [10]?
**A.** The CL/F was 2.34 mL/min.

**Q.** What about the Activity (Escherichia coli [11]) of the same compound?
**A.** The Activity was “inactive”.

**Q.** What about the Activity (Escherichia coli [12]) of the same compound?
**A.** Its Activity is “inactive”.

**Q.** What about the Activity (Mus musculus [13]) of the same compound?
**A.** The Activity was 16.1 pg.

**Q.** And the Activity [14]?
**A.** The Activity was “Active”.

**Q.** And the Activity (Mus musculus [15])?
**A.** The Activity was “Non-toxic”.

**Q.** And the Activity (Salmonella typhimurium [16])?
**A.** Its Activity is “Active”.

**Q.** What about the Activity (Mus musculus [17]) of the same compound?
**A.** The Activity was 7.4 M/uL.

**Q.** And the Activity [18]?
**A.** The Activity was “inactive”.

**Q.** What about the Activity (Escherichia coli [19]) of the same compound?
**A.** The Activity was “Active”.

**Q.** And the Activity (Escherichia coli [20])?
**A.** The Activity was “Active”.

**Q.** What about the AUC [21] of the same compound?
**A.** Its AUC is 5010 ng·h/mL.

**Q.** What about the “fold change (FC)” value [22] of the same compound?
**A.** Its value is 10.

**Q.** What about the Activity (Mus musculus [23]) of the same compound?
**A.** The Activity was 2.6 g/dL.

**Q.** And the Activity (Mus musculus [24])?
**A.** The Activity was 141.3 U/L.

**Q.** What about the Activity (Escherichia coli [25]) of the same compound?
**A.** The Activity was “Active”.

**Q.** What about the Activity (Escherichia coli [26]) of the same compound?
**A.** Its Activity is “Active”.

**Q.** And the Activity [27]?
**A.** Its Activity is “Active”.

**Q.** And the Activity (Mus musculus [28])?
**A.** The Activity was “Non-toxic”.

**Q.** And the Activity [29]?
**A.** The Activity was “Active”.

**Q.** What about the Activity (Mus musculus [30]) of the same compound?
**A.** Its Activity is 120.3 U/L.

**Q.** And the Activity (Mus musculus [31])?
**A.** Its Activity is 8.1%.

**Q.** What about the Activity (Mus musculus [32]) of the same compound?
**A.** Its Activity is “Non-toxic”.

**Q.** What about the Activity (Salmonella typhimurium [33]) of the same compound?
**A.** Its Activity is 80%.
